In ChEMBL document CHEMBL1130037, “Synthesis and pharmacological properties of a close analogue of an antithrombotic pentasaccharide (SR 90107A/ORG 31540)” (J Med Chem, 1997):
pIC50, pKd: −log10 of the molar value.

How the values were obtained:
[1] = Elimination half life was determined.; type: ADME
Procedure, shortened: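 Rats with jugular catheter (pentobarbitone anesthesia), recovered overnight, received 100 nmol/kg iv bolus. Citrated blood collected; plasma levels measured by anti-factor Xa activity using each compound as its own reference. Half-life from slope of terminal phase; mean ± SEM, n = 4.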

Antithrombin-III = Antithrombin-III (Homo sapiens, UniProt P01008); assay: Dissociation constant for Antithrombin-III
Chain of Antithrombin-III (P01008 whole entry): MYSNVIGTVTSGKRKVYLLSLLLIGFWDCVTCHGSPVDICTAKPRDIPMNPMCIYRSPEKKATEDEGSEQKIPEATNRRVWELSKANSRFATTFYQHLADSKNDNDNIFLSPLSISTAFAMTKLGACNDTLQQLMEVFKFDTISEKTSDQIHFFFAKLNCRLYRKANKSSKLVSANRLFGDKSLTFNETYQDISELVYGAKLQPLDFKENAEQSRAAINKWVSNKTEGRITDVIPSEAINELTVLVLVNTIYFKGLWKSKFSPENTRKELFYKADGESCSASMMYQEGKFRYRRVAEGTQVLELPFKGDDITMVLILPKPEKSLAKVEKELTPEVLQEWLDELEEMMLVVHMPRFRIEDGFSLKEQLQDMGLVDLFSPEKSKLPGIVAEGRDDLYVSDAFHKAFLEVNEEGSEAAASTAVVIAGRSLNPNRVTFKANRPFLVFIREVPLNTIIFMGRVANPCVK
Procedure, shortened: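 Intrinsic protein fluorescence titration at 37 °C with stirring; oligosaccharides added to Tris-HCl 0.01 M pH 7.0, 0.15 M NaCl containing 5–60 nM human AT III (purified). Complex concentrations calculated assuming 1:1 stoichiometry; KD from Scatchard analysis. Mean ± SEM, n = 3.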

[2] = biological target: Coagulation factor X (Homo sapiens) (UniProt P00742); assay: Inhibition of blood coagulation factor Xa was determined by AT III.
Chain of Coagulation factor X (Homo sapiens) (P00742 41-179 limits assumed): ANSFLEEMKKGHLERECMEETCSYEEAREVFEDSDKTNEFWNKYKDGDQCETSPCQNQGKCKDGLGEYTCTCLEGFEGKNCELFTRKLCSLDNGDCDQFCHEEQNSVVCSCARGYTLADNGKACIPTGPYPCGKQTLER
Chain of Coagulation factor X (Homo sapiens) (P00742 235-488 limits assumed): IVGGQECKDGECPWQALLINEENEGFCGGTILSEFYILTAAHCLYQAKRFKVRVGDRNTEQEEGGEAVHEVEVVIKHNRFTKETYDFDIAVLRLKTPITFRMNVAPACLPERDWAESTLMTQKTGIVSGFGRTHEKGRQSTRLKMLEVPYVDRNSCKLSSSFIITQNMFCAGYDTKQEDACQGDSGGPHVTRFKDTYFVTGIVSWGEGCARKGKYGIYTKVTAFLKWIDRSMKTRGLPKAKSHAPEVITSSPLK
Procedure, shortened: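 Amidolytic assay in buffer: factor Xa (7.5 nkat/mL) incubated 2 min at 37 °C with AT III (0.5 unit/mL) and oligosaccharide at various concentrations in 20 mM Tris/maleate pH 7.4, 150 mM NaCl. Residual Xa measured with S-2222 (1 mM stock); stopped after 2 min with acetic acid, A405 read. Activity versus calibrated standard; mean ± SEM, n = 3.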

Rattus norvegicus = assay: In vivo antithrombotic activity was determined in rats; type: functional
Procedure, shortened: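 Stasis plus hypercoagulability venous thrombosis in male Sprague-Dawley rats (250-300 g) under pentobarbitone (30 mg/kg ip). Compounds given iv (penile vein) 5 min before human tissue factor (1 ng/kg iv over 30 s). Vena cava ligated 10 s later for 20 min; thrombus dried and weighed. ED50 = 50% thrombus weight reduction; mean with 95% CI, n = 6.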

Prothrombin = Prothrombin (Homo sapiens, UniProt P00734); assay: Inhibition of Thrombin generation was determined; type: functional
Procedure, shortened: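 Thrombin generation in human defibrinated platelet-poor citrated plasma at 37 °C. Cuvette held rabbit brain thromboplastin (amount giving 90 s Quick time), S-2222 (1.6 mM stock), compound in Tris-HCl pH 7.35, and CaCl2 (0.25 M stock). Plasma addition started the reaction; A405 followed 20 min. IC50 from area under curve by four-parameter logistic fit; mean with 95% CI, n = 3.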

half-life [1]: 42 min
pKd (Antithrombin-III): 7.24
Activity [2]: 850 U/mg
pIC50 (Prothrombin): 6.89
SMILES: O=C([O-])C1O[C@@H](O[C@H]2C(O)C(NS(=O)(=O)[O-])[C@@H](O)O[C@H]2COS(=O)(=O)[O-])C(NS(=O)(=O)[O-])[C@@H](O)[C@@H]1O[C@@H]1OC(COS(=O)(=O)[O-])[C@@H](O[C@@H]2O[C@@H](C(=O)[O-])[C@@H](O[C@H]3O[C@@H](COS(=O)(=O)[O-])[C@@H](O)C(O)C3NS(=O)(=O)[O-])C(O)C2O)[C@H](OS(=O)(=O)[O-])C1OS(=O)(=O)[O-].[Na+].[Na+].[Na+].[Na+].[Na+].[Na+].[Na+].[Na+].[Na+].[Na+] (stereo not given in full)
ED50 (Rattus norvegicus): 0.081 mg/kg
